Entries after “also recorded” stand apart in the source; their conditions may differ.

The conditions of series [1]: intra-articular injection, ref [47]; cited from earlier work.
For series [2] the following is noted: cited from earlier work.
The nature of a further series: Solute properties. The format is physicochemical. Conditions: known charge of the trivalent peptide.
The nature of series [3]: Net charge estimated by fitting Donnan equilibrium theory to uptake data. The format is physicochemical, bovine. To be noted: average of individual explants, mean ± SD, n = 68. The method in brief: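 Bovine cartilage disks (3-mm, L1/L2) equilibrated 48 h at 4°C in PBS with 0.1% BSA, 0.01% NaN₃ and protease inhibitors containing ¹²⁵I-labelled peptide. Disk and bath counted by gamma counter. Uptake ratio: tissue concentration per water weight over bath concentration. sGAG measured by DMMB after proteinase-K digestion. Z is the exponent of a power-law relating peptide uptake to Na⁺ partitioning calculated from each specimen's GAG density.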

A short description of series [4]: Equilibrium uptake / competitive binding in adult bovine cartilage. Conditions: labeled vs unlabeled Pf-pep.
The nature of series [5]: Calculated diffusion times and temperature effect.
For series [6] the following is noted: vs native BSA, ref [21]–[23]; cited from earlier work.
For series [7] the following is noted: ref [17], [18]; cited from earlier work.

Turning to `O=C(O)Cc1ccccc1Nc1c(Cl)cccc1Cl` [diclofenac], the “clearance time from synovial fluid” value in series [1] is 1 to 5 h.
On to `OC[C@H]1OC(O)[C@H](O)[C@@H](O)[C@@H]1O` (stereo partly drawn) [glucose], for which the “variation of diffusivity with tissue depth” value in series [2] (ref [42]) is on record as “did not vary significantly with tissue depth”.
For the compound `O=C(O)c1ccccc1O` [salicylate], the “clearance time from synovial fluid” value in series [1] was 1 to 5 h.
Regarding `CN(C)c1ccc2c(-c3ccccc3C(=O)[O-])c3ccc(N(C)C)cc3[o+]c2c1` [tetramethylrhodamine], the “effect of static compression on diffusivity” value in series [2] (TMR, ref [49], [50]) is listed as “reduced the diffusivities”.
For the compound Arg-Tyr-Lys-Arg-Thr [Pf-pep], the known net charge entry in the series “Solute properties” is listed as “+3”. In addition, the “average net charge Z” value in series [3] is recorded as “+3.07 ± 0.74”. Besides, the “binding to sites within cartilage” value in series [4] is “negligible binding; also recorded: little or no binding of Pf-pep to sites within the tissue; also recorded: did not show measurable binding to the negatively charged GAG chains in cartilage”. Moreover, the “characteristic time lag L^2/6D” value in series [5] (L = 1 mm, D ~1×10^−6 cm^2/s) is ~ 27 min. Further, in series [5] (Stokes-Einstein relation, from room temperature to 37°C), the “factor of increase of diffusion coefficient at 37°C” value is recorded as ~ 1.4. For the same compound, the “diffusion time constant δ^2/(π^2D)” value in series [5] (δ = 400 μm, D ~1×10^−6 cm^2/s) was ~ 2.7 min.
As to “cationized bovine serum albumin (BSA): cationized bovine serum albumin”, the “uptake and retention in murine cartilage” value in series [6] is “increased uptake and prolonged retention via binding within murine cartilage compared to native BSA”.
As to insulin-like growth factor-1 [IGF-1], the “binding to IGFBPs in cartilage ECM” value in series [7] is listed as “binds to specific IGF binding proteins (IGFBPs)”.

Values taken from article PMC2885539 (Archives of biochemistry and biophysics, 2010).
